Measurements of several laboratories.
Lines come from different studies, so protocols differ.
Target: Serine/threonine-protein kinase N1 (PKN1, Homo sapiens, UniProt Q16512)

| SMILES | observed | action | technique | concentration | endpoint | value |
| --- | --- | --- | --- | --- | --- | --- |
| CN(C)C1CCN(CC#Cc2nn(C3CCCC3)c3nc(NCc4ccccc4)ncc23)C1 (stereo not drawn) | enzyme activity | inhibitor | FRET | 0.1 µM | inhibition | -1% |
| Cc1ccc(NC(=O)c2ccc(CN3CCN(C)CC3)cc2)cc1Nc1nc(-c2cccnc2)cs1 | cell-free assay | – | – | 0.5 µM | remaining signal | 99.3% |
| CS(=O)(=O)Nc1cccc(-c2csc(NC(=O)CSc3nc4nccnc4c(=O)n3CCc3ccccc3)n2)c1 | enzyme activity | inhibitor | – | 10 µM | inhibition | -5% |
| CS(=O)(=O)N1CCCC(NC(=O)[C@H](CCC2CCCCC2)NC(=O)c2ccc(CNc3ncnc4c3nnn4-c3ccccc3)cc2)C1 (stereo partly drawn) | cell-free assay | – | competition with immobilised ligand | 0.1 µM | remaining binding | 98% |
| N#CCCc1ccc2c(c1)-c1[nH]c3ccc([N+](=O)[O-])cc3c1CC(=O)N2 | cell-free assay | – | – | 0.5 µM | remaining signal | 78% |
| CC(C)(O)[C@H]1CC[C@H](Nc2ccc3ncc(-c4cccc(C(F)(F)F)c4)n3n2)CC1 | enzyme activity | inhibitor | – | 1 µM | remaining activity | 65.5% |
| Cc1c(NC(=O)c2cc3c(s2)CCCC3)cccc1-c1cn(C)c(=O)c(Nc2ccc([C@@H]3C(=O)N(C)CCN3C)cc2)n1 | enzyme activity | inhibitor | – | 1 µM | activity vs control | 76% |
| CC/C(=N\NC(=O)NCc1cccc(O)c1)c1ccc(O)c(C)c1O | enzyme activity | inhibitor | – | 0.1 µM | inhibition | 29.1% |
| O=C1Nc2ccc(Cl)cc2C1=Cc1cc(Cl)c(O)c(Cl)c1 | cell-free assay | – | – | 0.5 µM | remaining signal | 93% |
| COc1cc2ncnc(Nc3ccc(Oc4ccccc4)c(C)c3C)c2cc1OC | enzyme activity | inhibitor | – | 1 µM | inhibition | 4% |
| c1ccc(CNc2nc(N3CCOc4ccccc43)nc3c2CCCC3)cc1 | target engagement in cells | inhibitor | chemoproteomics | 20 mM | inhibition | 1.6% |
| Cc1c(NC(=O)c2cc(C(N)=O)nc3cc(F)ccc23)c(C(F)(F)F)nn1Cc1ccc(C(C)(C)C)cc1 | cell-free assay | – | competition with immobilised ligand | 1 µM | remaining binding | 100% |
| CC1(C)NC(=O)c2[nH]c3c(Cl)c(Cl)ccc3c2C1C#N (stereo not drawn) | thermal stability | – | DSF | 10 µM | ΔTm | 0.4 °C |
| COc1cc(Cl)c(C(=O)N[C@@H](CN[C@H]2CC[C@@H](N)CC2)Cc2ccc(C#N)cc2)cc1-c1ccc(CN[C@H](C)c2ccc(C)cc2)o1 | enzyme activity | inhibitor | – | 1 µM | remaining activity | 108% |
| C[C@H](c1cccc(C#N)c1)n1cc(Cl)cc(C(N)=O)c1=N | cell-free assay | – | competition with immobilised ligand | 1 µM | remaining binding | 65% |
| CO[C@@H](C)Cn1c(=O)n(C)c2cnc3ccc(-c4cncc(C(C)(C)O)c4)cc3c21 | enzyme activity | inhibitor | – | 1 µM | activity vs control | 94% |
| COc1cc(-c2cc(-c3ccc(N4CCNCC4)cc3)cnc2C)cc(OC)c1OC | enzyme activity | inhibitor | – | 1 µM | inhibition | 6% |
| Cn1cncc1C1=CN(c2ncnc3[nH]cnc23)CCS1 | enzyme activity | inhibitor | radiometric | 50 nM | inhibition | 18.8% |
| CN1CCC2(CC1)NC(=O)c1c(c3ccc(Cl)c(Cl)c3n1C)C2C#N (racemic) | thermal stability | – | DSF | 10 µM | ΔTm | 1 °C |
| COc1cc2c(Nc3ccc(Br)cc3F)ncnc2cc1OCC1CCN(C)CC1 | cell-free assay | – | – | 0.5 µM | remaining signal | 103% |

| SMILES | observed | action | technique | concentration | endpoint | value |
| --- | --- | --- | --- | --- | --- | --- |
| Cn1c2c(Cl)c(Cl)ccc2c2cc(N)[nH]c(=O)c21 | thermal stability | – | DSF | 10 µM | ΔTm | 0.6 °C |
| CC(=O)C1=C(C)N(c2cccc(C(F)(F)F)c2)C(=O)N[C@@H]1c1ccc(C#N)nc1 | cell-free assay | – | competition with immobilised ligand | 1 µM | remaining binding | 71.1% |
| O=c1c(O)c(-c2ccc(O)c(O)c2)oc2cc(O)cc(O)c12 | enzyme activity | inhibitor | – | 1 µM | activity vs control | 69% |
| C#Cc1cccc(Nc2ncnc3cc(OCCOC)c(OCCOC)cc23)c1 | cell-free assay | – | – | 0.5 µM | remaining signal | 108% |
| C[C@H](NC(=O)c1cnc2n1[C@](C)(Cc1ccc(C#N)cc1)C(=O)N2c1cc(Cl)c(F)c(Cl)c1)C(=O)NC1(c2ccccn2)CC1 | cell-free assay | – | competition with immobilised ligand | 1 µM | remaining binding | 100% |
| Nc1cc(N)c(N)cc1N | enzyme activity | inhibitor | – | 1 µM | activity vs control | 72% |
| O=C(Nc1cnn(-c2csc(C(=O)NC3COC3)c2)c1)Nc1c(F)cccc1Cl | enzyme activity | inhibitor | – | 5 µM | remaining activity | 96.5% |
| Cc1c[nH]c2nc(Nc3ccc(N4CCN(C)CC4)c(F)c3)nc(-c3cccc(CC#N)c3)c12 | enzyme activity | inhibitor | – | 1 µM | activity vs control | 19% |
| Cc1ccc(C(=O)Nc2ccc(CN3CCN(C)CC3)c(C(F)(F)F)c2)cc1C#Cc1cnc2cccnn12 | enzyme activity | inhibitor | – | 23.5 nM | remaining activity | 100% |
| CCCCN(CCCC)C(=O)CN1C[C@H](c2cc(OC)c3c(c2)OCO3)[C@@H](C(=O)O)[C@@H]1CC(C)(C)CCC | cell-free assay | – | competition with immobilised ligand | 1 µM | remaining binding | 100% |
| Cn1c2c(Cl)c(Cl)ccc2c2cc[nH]c(=O)c21 | thermal stability | – | DSF | 10 µM | ΔTm | 0.9 °C |
| O=C(NC[C@@H]1[C@H]2CN(C(=O)OCc3cc(C(F)(F)F)cc(C(F)(F)F)c3)C[C@@H]12)c1ccc2[nH]nnc2c1 | cell-free assay | – | competition with immobilised ligand | 1 µM | remaining binding | 100% |
| O=C(Nc1cnn(-c2csc(C(=O)NC3COC3)c2)c1)Nc1ccccc1Cl | enzyme activity | inhibitor | – | 5 µM | remaining activity | 110% |
| O=C(Nc1cnn2ccc(N3CCC[C@@H]3c3cc(F)ccc3F)nc12)N1CC[C@H](O)C1 | enzyme activity | inhibitor | – | 1 µM | activity vs control | 94% |
| O=C(NCc1ncc(C(F)(F)F)cc1Cl)c1ccc2c(c1)C1(CCS(=O)(=O)CC1)[C@@H](C1CC1)N2S(=O)(=O)c1ccc(F)cc1 | cell-free assay | – | competition with immobilised ligand | 1 µM | remaining binding | 100% |
| CC(=O)c1cnc2ccc(-c3cc(Cl)c(O)c(Cl)c3)nc2c1N[C@H]1CC[C@H](CN(C)C)CC1 | enzyme activity | inhibitor | – | 1 µM | activity vs control | 0% |
| CN1CC(Oc2cnc(C#N)cc2-c2ccn3nc(NC(=O)C4CC4)cc3c2)C1 | enzyme activity | inhibitor | – | 1 µM | inhibition | -9% |
| Cl.Cl.O=C(NCCCNc1nc(Nc2cccc(CN3CCOCC3)c2)ncc1C1CC1)C1CCC1 | enzyme activity | inhibitor | – | 1 µM | activity vs control | 52% |
| CC(C)(C)c1nc(-c2cccc(NS(=O)(=O)c3c(F)cccc3F)c2F)c(-c2ccnc(N)n2)s1 | enzyme activity | inhibitor | radiometric | 1 µM | remaining activity | 101% |
